In ChEMBL document CHEMBL1629558, “Effect of electrical current on the activities of antimicrobial agents against Pseudomonas aeruginosa, Staphylococcus aureus, and Staphylococcus epidermidis biofilms” (2009):
Values after ≈ are worked out from the molar mass of the structure shown.

What was measured:
Assay type in all cases: functional
Pseudomonas aeruginosa [1] = assay: Antimicrobial activity against Pseudomonas aeruginosa Xen 5 by broth microdilution method
How it was run: (§1)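 Planktonic MICs determined by CLSI broth microdilution; strains (MRSA Xen 30, P. aeruginosa Xen 5) stored at −70°C.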

Pseudomonas aeruginosa [2] = assay: Antimicrobial activity against Pseudomonas aeruginosa Xen 5 biofilm assessed as log10 CFU/cm'2 in bacterial count
How it was run: (§2)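 Biofilms grown on Teflon coupons in a CDC biofilm reactor (1 ml of 10^8 CFU/ml inoculum, 37°C shaking 18 h, then 18 h at room temperature). Coupons then sat 24 h at room temperature in flow chambers with fresh medium ± drug ± direct current via graphite electrodes. Biofilm removed by vortex plus 5 min sonication, plated on blood agar (37°C, 5% CO2, 48 h). Triplicate; mean log10 CFU/cm2.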

Pseudomonas aeruginosa [3] = assay: Antimicrobial activity against Pseudomonas aeruginosa Xen 5 biofilm assessed as log10 CFU/cm'2 in bacterial count in presence of 2000 microamperes of electric current by bioelectric effect assay; how it was run: as §2
Staphylococcus aureus [4] = assay: Antimicrobial activity against Staphylococcus aureus Xen 30 by broth microdilution method; how it was run: as §1
Staphylococcus aureus [5] = assay: Antimicrobial activity against Staphylococcus aureus Xen 30 biofilm assessed as log10 CFU/cm'2 in bacterial count; how it was run: as §2
Staphylococcus aureus [6] = assay: Antimicrobial activity against Staphylococcus aureus Xen 30 biofilm assessed as log10 CFU/cm'2 in bacterial count in presence of 200 microamperes of electric current by bioelectric effect assay
How it was run: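 MRSA Xen 30 biofilms grown on Teflon coupons (12.5 mm) in a CDC biofilm reactor seeded with 1 ml of 10^8 CFU/ml: 18 h 37°C with shaking, then 18 h room temperature. Coupons were exposed in flow chambers to fresh medium ± antimicrobial with direct current for 24 h at room temperature. Biofilm was dislodged by vortex and sonication, then plated on blood agar. Counts are mean log10 CFU/cm2 from triplicate experiments.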

[7] = tested on: Staphylococcus epidermidis; assay: Antimicrobial activity against Staphylococcus epidermidis Xen 43 biofilm assessed as log10 CFU/cm'2 in bacterial count in presence of 2000 microamperes of electric current by bioelectric effect assay; how it was run: as §2
[8] = tested on: Staphylococcus epidermidis; assay: Antimicrobial activity against Staphylococcus epidermidis Xen 43 biofilm assessed as log10 CFU/cm'2 in bacterial count; how it was run: as §2
[9] = tested on: Staphylococcus epidermidis; assay: Antimicrobial activity against Staphylococcus epidermidis Xen 43 by broth microdilution method
Staphylococcus aureus [10] = assay: Antimicrobial activity against Staphylococcus aureus Xen 30 biofilm assessed as log10 CFU/cm'2 in bacterial count in presence of 2000 microamperes of electric current by bioelectric effect assay; how it was run: as §2
[11] = tested on: Staphylococcus epidermidis; assay: Antimicrobial activity against Staphylococcus epidermidis Xen 43 biofilm assessed as log10 CFU/cm'2 in bacterial count in presence of 200 microamperes of electric current by bioelectric effect assay; how it was run: as §2
Staphylococcus aureus [12] = assay: Antimicrobial activity against Staphylococcus aureus Xen 30 biofilm assessed as log10 CFU/cm'2 in bacterial count in presence of 20 microamperes of electric current by bioelectric effect assay; how it was run: as §2
Pseudomonas aeruginosa [13] = assay: Antimicrobial activity against Pseudomonas aeruginosa Xen 5 biofilm assessed as log10 CFU/cm'2 in bacterial count in presence of 200 microamperes of electric current by bioelectric effect assay; how it was run: as §2

SMILES	MIC (Pseudomonas aeruginosa [1]) [µg/mL]	log10cfu (Pseudomonas aeruginosa [2])	log10cfu (Pseudomonas aeruginosa [3])	MIC (Staphylococcus aureus [4]) [µg/mL]	log10cfu (Staphylococcus aureus [5])	log10cfu (Staphylococcus aureus [6])	log10cfu [7]	log10cfu [8]	MIC [9] [µg/mL]	log10cfu (Staphylococcus aureus [10])	log10cfu [11]	log10cfu (Staphylococcus aureus [12])	log10cfu (Pseudomonas aeruginosa [13])
CO/N=C(\C(=O)N[C@@H]1C(=O)N2C(C(=O)[O-])=C(C[N+]3(C)CCCC3)CS[C@H]12)c1csc(N)n1	2 (≈ 4.16 µM)	0.96	1.43	–	–	–	–	–	–	–	–	–	–
CCCCCCCCCC(=O)N[C@@H](Cc1c[nH]c2ccccc12)C(=O)N[C@H](CC(N)=O)C(=O)N[C@@H](CC(=O)O)C(=O)N[C@@H]1C(=O)NCC(=O)N[C@@H](CCCN)C(=O)N[C@@H](CC(=O)O)C(=O)N[C@H](C)C(=O)N[C@@H](CC(=O)O)C(=O)NCC(=O)N[C@H](CO)C(=O)N[C@@H]([C@H](C)CC(=O)O)C(=O)N[C@@H](CC(=O)c2ccccc2N)C(=O)O[C@@H]1C	–	–	–	1 (≈ 0.617 µM)	1.63	1.94	1.2	-0.38	0.125 (≈ 0.0771 µM)	–	–	–	–
O=C(O)c1cn(C2CC2)c2cc(N3CCNCC3)c(F)cc2c1=O [CIPROFLOXACIN]	–	-0.63	1.86	–	–	–	–	–	–	–	–	–	–
CC[C@H]1OC(=O)[C@H](C)[C@@H](O[C@H]2C[C@@](C)(OC)[C@@H](O)[C@H](C)O2)[C@H](C)[C@@H](O[C@@H]2O[C@H](C)C[C@H](N(C)C)[C@H]2O)[C@](C)(O)C[C@@H](C)C(=O)[C@H](C)[C@@H](O)[C@]1(C)O [ERYTHROMYCIN]	–	–	–	0.5 (≈ 0.681 µM)	-0.17	–	–	0.7	0.125 (≈ 0.17 µM)	0.27	2.04	–	–
CC(=O)NC[C@H]1CN(c2ccc(N3CCOCC3)c(F)c2)C(=O)O1 [LINEZOLID]	–	–	–	–	0.62	–	–	0.22	1 (≈ 2.96 µM)	1.51	0.63	–	–
CN(C)c1ccc(O)c2c1C[C@H]1C[C@H]3[C@H](N(C)C)C(O)=C(C(N)=O)C(=O)[C@@]3(O)C(O)=C1C2=O [MINOCYCLINE]	–	–	–	4 (≈ 8.74 µM)	0.7	–	–	-0.18	1 (≈ 2.19 µM)	–	3.32	2.04	–
COc1c(N2C[C@@H]3CCCN[C@@H]3C2)c(F)cc2c(=O)c(C(=O)O)cn(C3CC3)c12 [MOXIFLOXACIN]	–	–	–	2 (≈ 4.98 µM)	1.33	–	0.82	-0.41	≤ 0.125	–	–	2.1	–
CO[C@H]1/C=C/O[C@@]2(C)Oc3c(C)c(O)c4c(O)c(c(/C=N/N5CCN(C)CC5)c(O)c4c3C2=O)NC(=O)/C(C)=C\C=C\[C@H](C)[C@H](O)[C@@H](C)[C@@H](O)[C@@H](C)[C@H](OC(C)=O)[C@@H]1C [RIFAMPIN]	–	–	–	2 (≈ 2.43 µM)	0.86	–	2.5	0.17	≤ 0.125	1.78	–	–	–
NC[C@H]1O[C@H](O[C@H]2[C@H](O)[C@@H](O[C@H]3O[C@H](CO)[C@@H](O)[C@H](N)[C@H]3O)[C@H](N)C[C@@H]2N)[C@H](N)C[C@@H]1O [TOBRAMYCIN]	1 (≈ 2.14 µM)	1.69	–	4 (≈ 8.56 µM)	0.86	–	3.08	0.2	0.25 (≈ 0.535 µM)	2	–	–	2.48
CN[C@H](CC(C)C)C(=O)N[C@H]1C(=O)N[C@@H](CC(N)=O)C(=O)N[C@H]2C(=O)N[C@H]3C(=O)N[C@H](C(=O)N[C@H](C(=O)O)c4cc(O)cc(O)c4-c4cc3ccc4O)[C@H](O)c3ccc(c(Cl)c3)Oc3cc2cc(c3O[C@@H]2O[C@H](CO)[C@@H](O)[C@H](O)[C@H]2O[C@H]2C[C@](C)(N)[C@H](O)[C@H](C)O2)Oc2ccc(cc2Cl)[C@H]1O [VANCOMYCIN]	–	–	–	–	-0.31	1.59	2.09	0.7	–	–	–	–	–
